Screening data from PubChem BioAssay.
Diaph act CS – diaphorase activation or chemical reduction counter-screen | Diaphorase/resazurin coupled assay, resorufin fluorescence, 16 min; stronger effect = higher value; 1 = vehicle wells, 0 = NADH-free wells | activation factor at 20 µM | 0.005% of 190,000 active | AID 1229;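 active = diaphorase activity raised at least twofold by the compound at 20 µM; inactive = activation factor below 2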
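Measured by – red resorufin fluorescence at 544/590 nm excitation/emission · Test system – Clostridium kluyveri diaphorase, purified enzyme · Incubation – reaction time 16 min, room temperature · Buffer or medium – 50 mM HEPES pH 7.4 with 4.542 mM MgCl2, 0.005% Tween 20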
KCC2 mod – KCC2 (human) Cl- transport modulation. AID 1456. B-score of Tl+ flux slope (higher = more flux/activation; lower = inhibition) at 10 µM. KCC2 cells, thallium flux FluoZin-2 fluorescence. Q9H2X9. 2.2% of 190,000 active;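 active = thallium flux slope and its plate-corrected score both differing from the plate sample mean at a set confidence after two filtering rounds, in either direction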;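 also: slope of fluorescence scaled to starting intensity during 10 to 20 s after thallium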
Target sequence (Q9H2X9 whole entry, looked up): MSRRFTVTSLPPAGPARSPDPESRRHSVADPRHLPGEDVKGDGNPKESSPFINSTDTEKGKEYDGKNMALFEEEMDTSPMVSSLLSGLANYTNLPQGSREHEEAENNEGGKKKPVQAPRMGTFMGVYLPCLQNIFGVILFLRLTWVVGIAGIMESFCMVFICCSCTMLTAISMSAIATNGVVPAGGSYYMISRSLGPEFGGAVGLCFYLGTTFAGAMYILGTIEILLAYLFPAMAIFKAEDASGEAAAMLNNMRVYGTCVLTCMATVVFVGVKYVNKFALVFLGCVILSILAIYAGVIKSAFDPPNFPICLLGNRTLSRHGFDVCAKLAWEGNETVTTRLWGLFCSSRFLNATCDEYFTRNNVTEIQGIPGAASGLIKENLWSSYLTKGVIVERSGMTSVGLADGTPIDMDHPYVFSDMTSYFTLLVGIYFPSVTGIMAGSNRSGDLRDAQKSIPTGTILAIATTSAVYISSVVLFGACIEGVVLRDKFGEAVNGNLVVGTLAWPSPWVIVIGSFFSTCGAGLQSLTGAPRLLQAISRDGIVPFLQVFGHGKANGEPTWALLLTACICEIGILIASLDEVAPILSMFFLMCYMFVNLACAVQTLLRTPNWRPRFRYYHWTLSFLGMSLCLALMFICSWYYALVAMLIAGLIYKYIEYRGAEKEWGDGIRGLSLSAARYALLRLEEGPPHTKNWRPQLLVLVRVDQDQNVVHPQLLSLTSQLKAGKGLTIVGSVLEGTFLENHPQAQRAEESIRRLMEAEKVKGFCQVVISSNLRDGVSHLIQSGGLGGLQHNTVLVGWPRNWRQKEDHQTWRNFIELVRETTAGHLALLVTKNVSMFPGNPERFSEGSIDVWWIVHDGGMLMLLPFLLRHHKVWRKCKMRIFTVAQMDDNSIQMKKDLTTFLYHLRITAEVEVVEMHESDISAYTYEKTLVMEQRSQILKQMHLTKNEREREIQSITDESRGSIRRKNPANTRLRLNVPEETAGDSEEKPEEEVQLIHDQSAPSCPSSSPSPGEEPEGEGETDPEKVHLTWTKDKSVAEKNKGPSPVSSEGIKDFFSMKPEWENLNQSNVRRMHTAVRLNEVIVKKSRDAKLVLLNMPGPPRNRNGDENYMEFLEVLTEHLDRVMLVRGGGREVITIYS
Lmaj promast – reduces viability of Leishmania major promastigotes. resazurin fluorescence viability. AID 1063. 9% of 200,000 active. inhibition, % at 10 µM; in the data active = inhibition above about 50%;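 also: promastigotes grown with compound for 44 hours at 28 °C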
Diaph inh CS – diaphorase inhibition or chemical oxidation counter-screen | diaphorase resazurin-to-resorufin fluorescence, NADH, 16 min; bacterial (C. kluyveri) enzyme, not human | inhibition, % at 20 µM | 0.69% of 190,000 active;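 active = primary screen inhibition at 20 µM above a set limit, cut at about 50% in these data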
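Test system: diaphorase enzyme from Clostridium kluyveri; amount: diaphorase at 0.14 U/mL in enzyme working solution; detection: fluorescence of resorufin formed from resazurin, Ex 544/Em 590 nm; times: reaction incubation of 16 min at room temperature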
ROMK mod – modulates human ROMK potassium channel activity; Tet-inducible ROMK, thallium flux fluorescence; actives lie on both sides; 2% of 130,000 active; B-score at 10 µM; P48048;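 active = signal ratio slope over the read window, or its plate-corrected B-score, at least 3 SD from the plate mean, either direction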;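 also: B-score of the F/F0 ratio slope over 7 to 12 s after thallium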
WT yeast gro inh – growth inhibition of WT yeast, mitochondrial fusion screen; mitochondrial fusion phenotypic screen, WT strain; inhibition, % at 10 µM; 2.1% of 190,000 active; in the data active = inhibition above about 58%; tested in S. cerevisiae
Of the large screens only hits and unclear results are named; the others gave an inactive call. Rows were chosen to be rich in hits. Some 12% of all compounds tested hit in one or more screens of this group.

O=C(Cn1cnc2c(nnn2Cc2ccc(Cl)cc2)c1=O)N1CCN(c2ccccc2)CC1	KCC2 mod -3.93 (no result: ROMK mod)
Cc1ccc(C(=O)COC(=O)c2cn(-c3ccccc3)nc2-c2ccccc2)cc1[N+](=O)[O-]	none (no result: ROMK mod)
O=C1CCCC2=C1C(c1ccc(O)c(Br)c1)C1=C(CCCC1=O)N2c1ccccc1	none
Cc1ccc(/C=C/C(=O)c2c(C)cc(C)[nH]c2=O)cc1	Lmaj promast 61.4 (no result: KCC2 mod, ROMK mod)
OCC[C@H]1C[C@@H](O)[C@H](O)[C@]2(CCCCO2)O1	none (no result: Diaph act CS, Lmaj promast, Diaph inh CS, ROMK mod, WT yeast gro inh)
CN(C)S(=O)(=O)c1ccc(C(=O)Nc2ccccc2[N+](=O)[O-])cc1	Lmaj promast 65.7
Nc1c2c(nc3ccc(Br)cc13)N(C1CCCCC1)CC2	Lmaj promast 100.6
CSc1nc(-c2ccccc2)nc(N2CCCC2)c1C(C)=O	none
CCCOc1ccc(OCCN2CCCC(C)C2)cc1 (stereo not given)	Lmaj promast 95.7
COc1ccc(CN2C(=O)c3ccccc3C2C(=O)NC2CCC(C)CC2)c(OC)c1 (stereo not given)	none
OCC1(Cc2ccccc2)CCCN(Cc2ccc(-c3ccco3)cc2)C1 (stereo not given)	Lmaj promast 80
COc1ccccc1NC(=O)C(C)N1CCN(C/C=C/c2ccccc2)CC1 (stereo not given)	Lmaj promast 84 (no result: KCC2 mod, ROMK mod)
CN1CCN(S(=O)(=O)c2ccc(-c3ccccc3)cc2)CC1	Lmaj promast 86 (no result: ROMK mod)
CCCCN(CC)CCCNC(=O)c1cn(CC)c2ccc(S(=O)(=O)N3CCc4ccccc4C3)cc2c1=O	Lmaj promast 98
CCOc1ccccc1NC(=S)NCCc1ccccc1	WT yeast gro inh 74
O=C(N/N=C/c1ccccc1)c1sccc1OCc1ccc(F)cc1	Lmaj promast 92 (no result: KCC2 mod, ROMK mod)
COc1cccc(/C=C/C(=O)NCc2cn3cc(Cl)ccc3n2)c1OC	none
Cc1ccc(NS(=O)(=O)c2cccc(C(=O)Nc3cc(C)on3)c2)cc1	Lmaj promast 91
CCOc1cccc(CN2CCCC(CCC(=O)NCc3ccccc3F)C2)c1O (stereo not given)	Lmaj promast 56
CCN1CCN(C(=O)CCCCCn2c(=O)[nH]c3cc(C(=O)OC)ccc3c2=O)CC1	none (no result: ROMK mod)
Cc1ccc(NC(=S)N2CCC(N(C)CC3CCCO3)CC2)cc1 (stereo not given)	Lmaj promast 76
CCCn1nnnc1NCc1c(F)cccc1Cl	none
CCOC(=O)COc1ccsc1C(=O)OC	none (no result: ROMK mod)
O=c1[nH]c(/C(Cl)=C/c2c(F)cccc2Cl)nc2cc(Cl)ccc12	Lmaj promast 79
COC(=O)c1cn(C)c2ccc(S(=O)(=O)N3CCOCC3)cc2c1=O	none
O=C(CSC1CN(C(c2ccccc2)c2ccccc2)C1)N/N=C/c1ccccc1	none (no result: Diaph act CS, Lmaj promast, Diaph inh CS, ROMK mod, WT yeast gro inh)
CCOC(=O)c1[nH]c2ccc(OC)cc2c1NC(=O)CN1CCN(c2ccccn2)CC1	none
Cc1cc(C2=CC(C)(c3cc(C)oc3C)Nc3nc(C(F)(F)F)nn32)c(C)o1 (stereo not given)	none (no result: ROMK mod)
CC(=O)NCCc1nc2ccccc2n1CCOc1cccc(C)c1	none (no result: Diaph act CS, Lmaj promast, Diaph inh CS, WT yeast gro inh)
CCCn1c(=N)c(C(=O)NC2CCCC2)cc2c(=O)n3cccc(C)c3nc21	Lmaj promast 58
CC1(C)CC2CC(C)(CN2S(=O)(=O)c2ccc(C(=O)Nc3cc(S(=O)(=O)N4CCOCC4)ccc3Cl)cc2)C1 (stereo not given)	Lmaj promast 99 (no result: ROMK mod)
CCOC(=O)/C=C1/N(C)c2ccccc2C1(C)C	none (no result: Diaph act CS, Lmaj promast, Diaph inh CS, ROMK mod, WT yeast gro inh)
C=CCn1c(SCc2ccc(C#N)cc2)nnc1-c1cccc(OC)c1	Lmaj promast 84 (no result: KCC2 mod)
Cc1c(C(=O)OCCOc2ccc(Br)cc2)sc(=S)n1C	none
Cc1[nH]n(-c2ccccc2)c(=S)c1C=Nc1ccc([N+](=O)[O-])cc1	none
CC(C)C(=O)N=C1SC2CS(=O)(=O)CC2N1Cc1ccccc1 (stereo not given)	Lmaj promast 52
C=CCn1c(=N)n(CC(=O)OC)c2ccccc21	none
COC(=O)CSc1ccc(C#N)c(SCC(=O)OC)c1	none (no result: ROMK mod)
Cc1ccc(C)c(N2CCN(C(=O)Cc3cn(C)c4ccccc34)CC2)c1	WT yeast gro inh 63.5 (no result: ROMK mod)
CCOC(=O)CSc1nnc([C@H](Cc2ccccc2)NC(=O)OC(C)(C)C)o1	none
CCN1CCN(CCCN(Cc2ccco2)C(=S)Nc2ccc(C)c(Cl)c2)CC1	none
O=C(CCn1c(=O)oc2ccccc21)N(Cc1ccccc1)c1ccccc1	Diaph inh CS 69.2 (no result: ROMK mod)
Cc1ccc(-c2nnc(Nc3ccc(CC(N)=O)cc3)c3ccccc23)cc1	none (no result: KCC2 mod, ROMK mod)
C=CCOC(=O)C1=C[C@@H](c2ccc(Br)cc2)C[C@@H](OCc2ccc(CO)cc2)O1	none (no result: ROMK mod)
CCCCN1/C(=C/c2ccc3ccccc3[n+]2CC)Sc2ccccc21	Lmaj promast 100 (no result: ROMK mod)
CCNc1c([N+](=O)[O-])c(=O)n(CC)c2ccccc12	none (no result: Diaph act CS, Lmaj promast, Diaph inh CS, ROMK mod, WT yeast gro inh)
O=C1CC(c2cccc(Br)c2)c2cc3c(cc2N1)CCC3 (stereo not given)	WT yeast gro inh 87.2 (no result: ROMK mod)
COCCn1c(-c2ccccc2)nc2ccccc21	none
CC(C)(C)C1CCc2onc(C(=O)O)c2C1 (stereo not given)	none
Cc1ccc(-n2c(C)cc(C(=O)CN3CCOCC3)c2C)cc1C	Lmaj promast 57
COc1ccccc1N(C)S(=O)(=O)c1ccc(Cl)c(C(=O)NC2=NCCS2)c1	Lmaj promast 57
Fc1ccccc1-c1nc(N2CCCCC2)c2ccccc2n1	none
CC(C)C(C)NC(=O)COc1ccc(S(=O)(=O)N2CCOCC2)cc1Cl (stereo not given)	none
Cc1cc(Cl)ccc1NC(=S)NCc1cccs1	Lmaj promast 77.0 (no result: ROMK mod)
O=[N+]([O-])c1cccc(N2Cc3ccccc3C2)c1	none
CC1Cc2ccccc2N1C(=S)NC(=O)c1ccc(Cl)cc1Cl (stereo not given)	KCC2 mod 50.8, ROMK mod 7.83, WT yeast gro inh 59.8
CCn1c(-c2csc3ccccc23)n[nH]c1=S	none (no result: ROMK mod)
CC(=O)c1ccc(OC(=O)CCN2c3ccccc3Sc3ccccc32)cc1	Lmaj promast 53, WT yeast gro inh 61
Cc1cccc(OCC(=O)Nc2ccc(N3CCN(C(=O)c4ccco4)CC3)cc2)c1	none (no result: ROMK mod)
CCCCc1n(CC(=O)c2ccc(Cl)cc2)c2ccccc2[n+]1C	none
CC1CC1C(=O)Nc1cc(S(=O)(=O)N2CCOCC2)ccc1N1CCCC1 (stereo not given)	none
O=C(O)C1=C(C(=O)Nc2cccc(C(F)(F)F)c2)CCCC1	none
CCCn1c(SCC(=O)NNC(=O)c2ccccc2)nnc1-c1cccnc1	none (no result: Diaph act CS, Lmaj promast, Diaph inh CS, ROMK mod, WT yeast gro inh)
